What was measured:
Schistosoma mansoni [1] = assay: Incorporation of 2.6 *10e6 M [3H]uridine in hycanthone(HC) resistant Schistosoma mansoni; format: functional
Procedure, shortened: (§1)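 Adult HC-resistant S. mansoni were treated in vitro, and [3H]uridine incorporation by the worms was measured. Values are % of control. Concentrations are given in M × 10^6.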

Schistosoma mansoni [2] = assay: Incorporation of 5.2*10e6M [3H]-uridine in hycanthone(HC) sensitive Schistosoma mansoni; format: functional
Schistosoma mansoni [3] = assay: Incorporation of 1.3 *10e6 M [3H]uridine in hycanthone(HC) sensitive Schistosoma mansoni; format: functional
Schistosoma mansoni [4] = assay: Incorporation of 5.2*10e6M [3H]uridine in hycanthone(HC) resistant Schistosoma mansoni; format: functional; procedure, shortened: as §1
Schistosoma mansoni [5] = assay: Incorporation of 2.6 *10e6 M [3H]uridine in hycanthone(HC) sensitive Schistosoma mansoni; format: functional
Schistosoma mansoni [6] = assay: Day 50% survival of worms in culture of HC resistant Schistosoma mansoni at 1.3 *10e6 M; format: functional
Procedure, shortened: (§2)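 Adult HC-resistant S. mansoni were exposed in vitro and kept in culture. The value is the day by which 50% of worms were dead. Cultures were ended at different times in different experiments. Concentrations are given in M × 10^6.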

Schistosoma mansoni [7] = assay: Day 50% survival of worms in culture of HC sensitive Schistosoma mansoni at 1.3 *10e6 M; format: functional
Schistosoma mansoni [8] = assay: Incorporation of 1.3 *10e6 M [3H]uridine in hycanthone(HC) resistant Schistosoma mansoni; format: functional; procedure, shortened: as §1
Schistosoma mansoni [9] = assay: Day 50% survival of worms in culture of HC resistant Schistosoma mansoni at 5.2*10e6M; format: functional; procedure, shortened: as §2
Mus musculus [10] = assay: In vivo antitumor activity against p-388 lymphocytic leukemia in mice at 6.25 mg/kg; format: functional
Procedure, shortened: (§3)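 Murine P388 lymphocytic leukemia model tested by the National Cancer Institute. Compound given once daily for 9 days; activity expressed as T/C.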

HeLa [11] = assay: Incorporation of 2*10e-6 M [3H]uridine in HeLa cells in absence of HNMC measured as TCA precipitable radioactivity compared with non treated controls; format: functional, cell-based; conditions: Homo sapiens
Procedure, shortened: (§4)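 HeLa cells (10^6 per duplicate tube) were exposed to drug for 1 h, washed three times with medium, then held 2 h in drug-free medium. [3H]uridine was added for 1 h. Cells were precipitated with 10% TCA, and precipitates were filter-collected and counted. Values are % TCA-precipitable radioactivity versus untreated controls.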

HeLa [12] = assay: Binding of 5x 10e-4 M [3H]HNMC to HeLa DNA; format: functional, Homo sapiens
Procedure, shortened: (§5)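 HeLa cells exposed 1 h to [3H]-labelled drug, washed three times with saline, then held 30 min at 37 °C in drug-free medium. After a 2 h digestion at 37 °C, crude DNA was ethanol-precipitated, purified on a CsCl density gradient, dialyzed and reprecipitated. DNA was quantified by A260. An aliquot was treated with DNase, and DNase-sensitive radioactivity was expressed as drug molecules per base pair.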

HeLa [13] = assay: Incorporation of 2*10e-5 M [3H]uridine in HeLa cells in absence of HNMC measured as TCA precipitable radioactivity compared with non treated controls; format: functional, cell-based; conditions: Homo sapiens; procedure, shortened: as §4
Nucleic Acid [14] = assay: In vitro binding of [3H]HNMC to calf thymus DNA after precipitation with alcohol and TCA was measured after 1 day; format: nucleic-acid assay; conditions: Bos taurus
Procedure, shortened: (§6)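 0.02 µCi of 3H-labelled drug was added to 50 µg calf thymus DNA in 20 µL of 0.1 M citrate-phosphate buffer, pH 7. Incubated 1.5 h at 37 °C in the dark, diluted to 0.1 mL saline and dialyzed against saline at 4 °C for up to 4 days. Duplicate 10 µL samples taken from inside the bags at intervals were counted directly, or after TCA precipitation.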

[15] = (§7) Total radioactivity of [3H]HNMC was evaluated after 3 days; format: functional
Procedure, shortened: (§8)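 3H-labelled drug (0.02 µCi) was mixed with 50 µg calf thymus DNA in 0.1 M citrate-phosphate buffer, pH 7, and incubated in the dark for 1.5 h at 37 °C. The mix was diluted in saline and dialysed against saline at 4 °C. Duplicate samples drawn from inside the bags at intervals up to 4 days were counted directly.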

[16] = as §7; format: functional; procedure, shortened: as §8; remark: listed apart in the source
Schistosoma mansoni [17] = assay: Incorporation of 1.2 M*10e6 [3H]uridine in hycanthone(HC) sensitive Schistosoma mansoni; format: functional
Nucleic Acid [18] = assay: In vitro binding of [3H]HNMC to calf thymus DNA was measured after 4 day; format: nucleic-acid assay; conditions: Bos taurus; procedure, shortened: as §6
[19] = Total radioactivity of [3H]HNMC was evaluated after 2 hr; format: functional; procedure, shortened: as §8
HeLa [20] = assay: Incorporation of 10e-5 M [3H]uridine in HeLa cells in absence of HNMC measured as TCA precipitable radioactivity compared with non treated controls; format: functional, cell-based; conditions: Homo sapiens; procedure, shortened: as §4
Schistosoma mansoni [21] = assay: Incorporation of 6M *10e6 [3H]-uridine in hycanthone(HC) sensitive Schistosoma mansoni; format: functional
HeLa [22] = assay: Binding of 1x 10e-5 M [3H]HNMC to HeLa DNA; format: functional, Homo sapiens; procedure, shortened: as §5
HeLa [23] = assay: Binding of 1x 10e-4 M [3H]HNMC to HeLa DNA; format: functional, Homo sapiens; procedure, shortened: as §5
Schistosoma mansoni [24] = assay: Day 50% survival of worms in culture of HC sensitive Schistosoma mansoni; format: functional
[25] = Total radioactivity of [3H]HNMC was evaluated after 2 hours; format: functional; procedure, shortened: as §8
Nucleic Acid [26] = assay: In vitro binding of [3H]HNMC to calf thymus DNA after precipitation with alcohol and TCA was measured after 4 day; format: nucleic-acid assay; conditions: Bos taurus; procedure, shortened: as §6
[27] = (§9) Total radioactivity of [3H]HNMC was evaluated after 1 day; format: functional; procedure, shortened: as §8
Mus musculus [28] = assay: In vivo antitumor activity against p-388 lymphocytic leukemia in mice at 3.13 mg/kg; format: functional; procedure, shortened: as §3
Nucleic Acid [29] = assay: In vitro binding of [3H]HNMC to calf thymus DNA after precipitation with alcohol and TCA was measured after 3 days; format: nucleic-acid assay; conditions: Bos taurus; procedure, shortened: as §6
[30] = as §9; format: functional; procedure, shortened: as §8; remark: listed apart in the source
Nucleic Acid [31] = assay: In vitro binding of [3H]HNMC to calf thymus DNA after precipitation with alcohol and TCA was measured; format: nucleic-acid assay; conditions: Bos taurus; procedure, shortened: as §6
Nucleic Acid [32] = assay: In vitro binding of [3H]HNMC to calf thymus DNA was measured after 2 days; format: nucleic-acid assay; conditions: Bos taurus; procedure, shortened: as §6
Nucleic Acid [33] = assay: In vitro binding of [3H]HNMC to calf thymus DNA after precipitation with alcohol and TCA was measured after 2 hours; format: nucleic-acid assay; conditions: Bos taurus; procedure, shortened: as §6
Nucleic Acid [34] = assay: In vitro binding of [3H]HNMC to calf thymus DNA was measured after 3 days; format: nucleic-acid assay; conditions: Bos taurus; procedure, shortened: as §6
Schistosoma mansoni [35] = assay: Incorporation of 1.2 M *10e6 [3H]uridine in hycanthone(HC) resistant Schistosoma mansoni; format: functional; procedure, shortened: as §1
HeLa [36] = assay: Incorporation of 2*10e-5 M [3H]uridine in HeLa cells in presence of HNMC measured as TCA precipitable radioactivity compared with non treated controls; format: functional, cell-based; conditions: Homo sapiens
Procedure, shortened: (§10)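 HeLa cells (10^6 per duplicate tube) were incubated 1 h with drug. [3H]uridine was then added and incubation continued 1 h with drug present. Cells were washed with cold saline and precipitated with 10% TCA. Precipitates were collected on glass filters, TCA-washed and counted. Values are % TCA-precipitable radioactivity versus untreated controls.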

Schistosoma mansoni [37] = assay: Incorporation of 6M *10e6 [3H]uridine in hycanthone(HC) resistant Schistosoma mansoni; format: functional; procedure, shortened: as §1
Schistosoma mansoni [38] = assay: Day 50% survival of worms in culture of HC resistant Schistosoma mansoni; format: functional; procedure, shortened: as §2
Nucleic Acid [39] = assay: In vitro binding of [3H]HNMC to calf thymus DNA; format: nucleic-acid assay; conditions: Bos taurus; procedure, shortened: as §6
Nucleic Acid [40] = assay: In vitro binding of [3H]HNMC to calf thymus DNA was measured after 1 day; format: nucleic-acid assay; conditions: Bos taurus; procedure, shortened: as §6
Nucleic Acid [41] = assay: In vitro binding of [3H]HNMC to calf thymus DNA after precipitation with alcohol and TCA was measured after 2 day; format: nucleic-acid assay; conditions: Bos taurus; procedure, shortened: as §6
Nucleic Acid [42] = assay: In vitro binding of [3H]HNMC to calf thymus DNA was measured after 2 hours; format: nucleic-acid assay; conditions: Bos taurus; procedure, shortened: as §6
HeLa [43] = assay: Incorporation of 2*10e-6 M [3H]uridine in HeLa cells in presence of HNMC measured as TCA precipitable radioactivity compared with non treated controls; format: functional, cell-based; conditions: Homo sapiens; procedure, shortened: as §10
Mus musculus [44] = assay: In vivo antitumor activity against p-388 lymphocytic leukemia in mice at 12.5 mg/kg; Toxic; format: functional, organism-based; set-up: dose 12.5 mg/kg; procedure, shortened: as §3
HeLa [45] = assay: Incorporation of 10e-5 M [3H]uridine in HeLa cells in presence of HNMC measured as TCA precipitable radioactivity compared with non treated controls; format: functional, cell-based; conditions: Homo sapiens; procedure, shortened: as §10

Question: Which Control (Schistosoma mansoni [1]) does the source give for `CN(C)CCNc1ccc(CO)c2sc3ccc(O)cc3c(=O)c12` here?
Answer: Its Control is 108%.

Question: What about the Control (Schistosoma mansoni [2]) of the same compound?
Answer: Its Control is 23%.

Question: And the Control (Schistosoma mansoni [3])?
Answer: Its Control is 43%.

Question: And the Control (Schistosoma mansoni [4])?
Answer: The Control was 91%.

Question: What about the Control (Schistosoma mansoni [5]) of the same compound?
Answer: The Control was 20%.

Question: What about the Effect (Schistosoma mansoni [6]) of the same compound?
Answer: The Effect was greater than 12 days.

Question: And the Effect (Schistosoma mansoni [7])?
Answer: The Effect was 9 days.

Question: What about the Control (Schistosoma mansoni [8]) of the same compound?
Answer: The Control was 96%.

Question: And the Effect (Schistosoma mansoni [9])?
Answer: Its Effect is greater than 12 days.

Question: Which T/C (Mus musculus [10]) does the source give for `CCN(CC)CCNc1ccc(COC(=O)NC)c2sc3ccccc3c(=O)c12` here?
Answer: The T/C was 166%.

Question: And the Radioactivity (HeLa [11])?
Answer: Its Radioactivity is 24%.

Question: And the Drug mol/base pair (HeLa [12])?
Answer: Its Drug mol/base pair is 0.000203.

Question: What about the Radioactivity (HeLa [13]) of the same compound?
Answer: The Radioactivity was 2%.

Question: What about the Radioactivity (Nucleic Acid [14]) of the same compound?
Answer: Its Radioactivity is 9500 c.p.m.

Question: What about the Radioactivity [15] of the same compound?
Answer: Its Radioactivity is 100 c.p.m.

Question: What about the Radioactivity [16] of the same compound?
Answer: The Radioactivity was 1350 c.p.m.

Question: What about the Control (Schistosoma mansoni [17]) of the same compound?
Answer: The Control was 21%.

Question: What about the Radioactivity (Nucleic Acid [18]) of the same compound?
Answer: The Radioactivity was 15000 c.p.m.

Question: And the Radioactivity [19]?
Answer: The Radioactivity was 27500 c.p.m.

Question: And the Radioactivity (HeLa [20])?
Answer: The Radioactivity was 4%.

Question: And the Control (Schistosoma mansoni [21])?
Answer: The Control was 3%.

Question: What about the Drug mol/base pair (HeLa [22]) of the same compound?
Answer: Its Drug mol/base pair is 8.4e-05.

Question: What about the Drug mol/base pair (HeLa [23]) of the same compound?
Answer: The Drug mol/base pair was 0.00105.

Question: And the Effect (Schistosoma mansoni [24])?
Answer: Its Effect is 9 days.

Question: What about the Radioactivity [25] of the same compound?
Answer: The Radioactivity was 27500 c.p.m.

Question: And the Radioactivity (Nucleic Acid [26])?
Answer: Its Radioactivity is 5100 c.p.m.

Question: And the Radioactivity [27]?
Answer: Its Radioactivity is 150 c.p.m.

Question: And the T/C (Mus musculus [28])?
Answer: Its T/C is 132%.

Question: What about the Radioactivity (Nucleic Acid [29]) of the same compound?
Answer: The Radioactivity was 6900 c.p.m.

Question: What about the Radioactivity [30] of the same compound?
Answer: The Radioactivity was 1750 c.p.m.

Question: And the Radioactivity (Nucleic Acid [31])?
Answer: The Radioactivity was 11500 c.p.m.

Question: And the Radioactivity (Nucleic Acid [32])?
Answer: The Radioactivity was 14800 c.p.m.

Question: What about the Radioactivity (Nucleic Acid [33]) of the same compound?
Answer: Its Radioactivity is 12300 c.p.m.

Question: And the Radioactivity (Nucleic Acid [34])?
Answer: The Radioactivity was 16000 c.p.m.

Question: And the Control (Schistosoma mansoni [35])?
Answer: The Control was 39%.

Question: What about the Radioactivity (HeLa [36]) of the same compound?
Answer: The Radioactivity was 6%.

Question: And the Control (Schistosoma mansoni [37])?
Answer: The Control was 11%.

Question: And the Effect (Schistosoma mansoni [38])?
Answer: Its Effect is 8 days.

Question: And the Radioactivity (Nucleic Acid [39])?
Answer: The Radioactivity was 134000 c.p.m.

Question: What about the Radioactivity (Nucleic Acid [40]) of the same compound?
Answer: Its Radioactivity is 15000 c.p.m.

Question: What about the Radioactivity (Nucleic Acid [41]) of the same compound?
Answer: Its Radioactivity is 8000 c.p.m.

Question: What about the Radioactivity (Nucleic Acid [42]) of the same compound?
Answer: Its Radioactivity is 52000 c.p.m.

Question: And the Radioactivity (HeLa [43])?
Answer: The Radioactivity was 57%.

Question: What about the T/C (Mus musculus [44]) of the same compound?
Answer: The T/C was “Toxic”.

Question: And the Radioactivity (HeLa [45])?
Answer: Its Radioactivity is 11%.
